Our source for the IC50 and Ratio IC50 values is ChEMBL document CHEMBL3102751, “Cholinesterase inhibitory activity versus aromatic core multiplicity: a facile green synthesis and molecular docking study of novel piperidone embedded thiazolopyrimidines” (Bioorg Med Chem, 2014).

The target in test [1] is Cholinesterase (Equus caballus, UniProt P81908). Put plainly: Inhibition of equine serum butyrylcholinesterase using S-butyrylthiocholine chloride as substrate preincubated for 15 mins followed by substrate addition measured for 30 mins by Ellman's method. The method, boiled down:
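Modified Ellman assay in 0.1 M sodium phosphate buffer, pH 8. Samples were prepared in DMSO, with 1% DMSO in the final mix. Equine serum BChE was incubated with sample for 15 min at 25 °C. 10 mM DTNB stock was then added, followed by 14 mM S-butyrylthiocholine chloride stock. Absorbance at 412 nm was read for 30 min, and % inhibition was calculated relative to control.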

Test [2] has as its target Acetylcholinesterase (Electrophorus electricus, UniProt O42275). Put plainly: Inhibition of Electrophorus electricus acetylcholinesterase using acetylthiocholine iodide as substrate preincubated for 15 mins followed by substrate addition measured for 30 mins by Ellman's method.
Test [3] in a line: Selectivity ratio of IC50 for Electrophorus electricus acetylcholinesterase to IC50 for equine serum butyrylcholinesterase.
Test [4] in a line: Selectivity ratio of IC50 for equine serum butyrylcholinesterase to IC50 for Electrophorus electricus acetylcholinesterase.

Chain of Cholinesterase (P81908 whole entry): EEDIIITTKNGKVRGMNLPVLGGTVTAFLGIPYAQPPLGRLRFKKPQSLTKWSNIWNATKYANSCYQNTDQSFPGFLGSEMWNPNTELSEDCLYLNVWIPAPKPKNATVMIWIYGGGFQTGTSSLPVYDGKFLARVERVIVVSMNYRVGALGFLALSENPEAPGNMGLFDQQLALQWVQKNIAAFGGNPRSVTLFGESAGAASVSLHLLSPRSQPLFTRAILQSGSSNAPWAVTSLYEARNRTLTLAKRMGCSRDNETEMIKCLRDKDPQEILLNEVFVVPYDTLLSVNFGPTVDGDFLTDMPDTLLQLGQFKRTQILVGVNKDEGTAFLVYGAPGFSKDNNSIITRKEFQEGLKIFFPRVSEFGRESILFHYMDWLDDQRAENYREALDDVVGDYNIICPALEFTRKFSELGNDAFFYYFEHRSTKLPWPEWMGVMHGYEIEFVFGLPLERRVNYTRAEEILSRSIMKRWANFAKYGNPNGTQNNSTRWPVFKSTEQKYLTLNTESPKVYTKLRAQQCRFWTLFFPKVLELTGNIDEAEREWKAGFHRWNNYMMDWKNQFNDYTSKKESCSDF
Chain of Acetylcholinesterase (O42275 whole entry): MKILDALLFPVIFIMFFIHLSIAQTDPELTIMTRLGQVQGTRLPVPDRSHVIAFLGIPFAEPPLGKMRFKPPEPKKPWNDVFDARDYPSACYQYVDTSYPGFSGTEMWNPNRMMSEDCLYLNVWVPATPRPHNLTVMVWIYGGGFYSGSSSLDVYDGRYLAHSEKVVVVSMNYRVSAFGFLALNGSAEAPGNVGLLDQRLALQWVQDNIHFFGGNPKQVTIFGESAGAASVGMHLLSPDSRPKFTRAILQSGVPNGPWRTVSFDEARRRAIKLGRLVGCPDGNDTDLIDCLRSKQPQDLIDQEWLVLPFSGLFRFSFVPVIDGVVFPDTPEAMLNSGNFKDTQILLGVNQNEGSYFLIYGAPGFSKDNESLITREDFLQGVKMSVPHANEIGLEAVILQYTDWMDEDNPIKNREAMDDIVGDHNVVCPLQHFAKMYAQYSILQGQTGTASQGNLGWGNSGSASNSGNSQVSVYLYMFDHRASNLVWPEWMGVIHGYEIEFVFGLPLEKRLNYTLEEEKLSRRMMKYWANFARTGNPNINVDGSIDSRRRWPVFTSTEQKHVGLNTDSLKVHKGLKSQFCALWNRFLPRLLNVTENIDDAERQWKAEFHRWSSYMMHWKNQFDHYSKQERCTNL

What is called IC50 is the concentration that inhibits the measured activity by half. `S=C1NC2/C(=C/c3ccccc3Cl)CNCC2C(c2ccccc2Cl)N1` (stereo not drawn): the IC50 worked out at 2.91 µM in test [1] and 32.3 µM in test [2].

Consider `COc1ccc(C2=CSC3=NC4=C(CNC/C4=C\c4ccccc4Cl)C(c4ccccc4Cl)N23)cc1` (stereo not drawn), for which the Ratio IC50 was determined as 0.63 in test [3] and 1.58 in test [4]. The results for the IC50 in test [1] and in test [2] were 12.6 µM and 7.97 µM, respectively.

For the compound `Clc1ccc(/C=C2\CNCC3=C2N=C2SC=C(c4ccccc4)N2C3c2ccc(Cl)cc2)cc1` (stereo not drawn), the Ratio IC50 in test [3] stood at 0.74; in test [4], 1.35. The IC50 in test [1] was found to be 2.18 µM; in test [2] it was 1.62 µM.

On to `Cc1ccc(/C=C2\CNCC3=C2N=C2SC=C(c4ccccc4)N2C3c2ccc(C)cc2)cc1` (stereo not drawn), for which the Ratio IC50 came to 0.31 in test [3] and 3.21 in test [4]. Further, the values for the IC50 in test [1] and in test [2] were 1.71 µM and 0.53 µM, respectively.

With `Clc1ccc(C2=CSC3=NC4=C(CNC/C4=C\c4ccccc4Cl)C(c4ccccc4Cl)N23)cc1` (stereo not drawn), the results for the Ratio IC50 in test [3] and in test [4] were 0.68 and 1.47, respectively. Besides, the IC50 in test [1] was 7.65 µM; in test [2], 5.2 µM.

For `COc1ccccc1/C=C1\CNCC2=C1N=C1SC=C(c3ccccc3)N1C2c1ccccc1OC` (stereo not drawn), the Ratio IC50 in test [3] was determined as 1.03; in test [4], 0.97. Moreover, the figures for the IC50 in test [1] and in test [2] were 4.1 µM and 4.23 µM, respectively.

Consider `Clc1ccc(C2=CSC3=NC4=C(CNC/C4=C\c4ccccc4)C(c4ccccc4)N23)cc1` (stereo not drawn), for which the Ratio IC50 is 0.54 in test [3] and 1.86 in test [4]. The results for the IC50 in test [1] and in test [2] were 44.3 µM and 23.9 µM, respectively.

In the case of `Fc1ccc(/C=C2\CNCC3C2NC(=S)NC3c2ccc(F)cc2)cc1` (stereo not drawn), the half-inhibitory concentration (IC50) amounted to 28.8 µM in test [1] and 37.2 µM in test [2].

Regarding `Fc1ccc(C2=CSC3=NC4=C(CNC/C4=C\c4ccc(Cl)cc4)C(c4ccc(Cl)cc4)N23)cc1` (stereo not drawn), the values for the Ratio IC50 in test [3] and in test [4] were 0.36 and 2.75, respectively. Further, the IC50 in test [1] was determined as 15.8 µM; in test [2], 5.73 µM.

On to `Cc1ccc(/C=C2\CNCC3=C2N=C2SC=C(c4ccc(Cl)cc4)N2C3c2ccc(C)cc2)cc1` (stereo not drawn), for which the Ratio IC50 in test [3] was 0.67; in test [4], 1.5. Also, the IC50 in test [1] stood at 32.6 µM; in test [2], 21.7 µM.

As to `Fc1ccc(/C=C2\CNCC3=C2N=C2SC=C(c4ccc(F)cc4)N2C3c2ccc(F)cc2)cc1` (stereo not drawn), the Ratio IC50 worked out at 0.83 in test [3] and 1.2 in test [4]. In addition, the IC50 came out at 15.8 µM in test [1] and 13.2 µM in test [2].

On to `Cc1ccc(/C=C2\CNCC3C2NC(=S)NC3c2ccc(C)cc2)cc1` (stereo not drawn), for which the IC50 stood at 6.27 µM in test [1] and 37.5 µM in test [2].

With `S=C1NC2/C(=C/c3ccccc3)CNCC2C(c2ccccc2)N1` (stereo not drawn), the IC50 in test [1] was determined as 3.78 µM; in test [2], 19.3 µM.

Consider `COc1ccccc1/C=C1\CNCC2C1NC(=S)NC2c1ccccc1OC` (stereo not drawn), for which the IC50 in test [1] worked out at 1.18 µM; in test [2], 0.8 µM.

Turning to `Fc1ccc(/C=C2\CNCC3=C2N=C2SC=C(c4ccccc4)N2C3c2ccc(F)cc2)cc1` (stereo not drawn), the Ratio IC50 was 1.02 in test [3] and 0.98 in test [4]. Moreover, the values for the IC50 in test [1] and in test [2] were 3.95 µM and 4.04 µM, respectively.

In the case of `Fc1ccc(C2=CSC3=NC4=C(CNC/C4=C\c4ccccc4Cl)C(c4ccccc4Cl)N23)cc1` (stereo not drawn), the Ratio IC50 is 0.76 in test [3] and 1.3 in test [4]. Further, the figures for the half-maximal inhibitory concentration (IC50) in test [1] and in test [2] were 4.63 µM and 6.03 µM, respectively.

As to `Fc1ccc(/C=C2\CNCC3=C2N=C2SC=C(c4ccc(Cl)cc4)N2C3c2ccc(F)cc2)cc1` (stereo not drawn), the Ratio IC50 was 0.46 in test [3] and 2.16 in test [4]. The IC50 in test [1] was 22.2 µM; in test [2], 10.3 µM.

As for `COc1ccc(C2=CSC3=NC4=C(CNC/C4=C\c4ccc(F)cc4)C(c4ccc(F)cc4)N23)cc1` (stereo not drawn), the Ratio IC50 was determined as 0.84 in test [3] and 1.18 in test [4]. Moreover, the results for the concentration for half-maximal inhibition (IC50) in test [1] and in test [2] were 26.5 µM and 22.4 µM, respectively.

For the compound `COc1ccccc1/C=C1\CNCC2=C1N=C1SC=C(c3ccc(Cl)cc3)N1C2c1ccccc1OC` (stereo not drawn), the Ratio IC50 in test [3] is 0.17; in test [4] it was 5.76. Also, the IC50 came to 29.3 µM in test [1] and 5.08 µM in test [2].

Consider `COc1ccccc1/C=C1\CNCC2=C1N=C1SC=C(c3ccc(F)cc3)N1C2c1ccccc1OC` (stereo not drawn), for which the Ratio IC50 was found to be 0.63 in test [3] and 1.59 in test [4]. The IC50 was determined as 8.75 µM in test [1] and 5.5 µM in test [2].

Consider `Clc1ccc(/C=C2\CNCC3=C2N=C2SC=C(c4ccc(Cl)cc4)N2C3c2ccc(Cl)cc2)cc1` (stereo not drawn), for which the results for the Ratio IC50 in test [3] and in test [4] were 0.2 and 5.11, respectively. Further, the IC50 in test [1] is 27.4 µM; in test [2], 5.37 µM.

As for `Fc1ccc(C2=CSC3=NC4=C(CNC/C4=C\c4ccccc4)C(c4ccccc4)N23)cc1` (stereo not drawn), the values for the Ratio IC50 in test [3] and in test [4] were 2.57 and 0.39, respectively. Further, the half-maximal inhibitory concentration (IC50) in test [1] was found to be 7.91 µM; in test [2] it was 20.3 µM.

As for `C1=C(c2ccccc2)N2C(=NC3=C(CNC/C3=C\c3ccccc3)C2c2ccccc2)S1` (stereo not drawn), the Ratio IC50 was found to be 0.84 in test [3] and 1.19 in test [4]. Further, the IC50 in test [1] amounted to 1.74 µM; in test [2], 1.47 µM.

On to `Clc1ccccc1/C=C1\CNCC2=C1N=C1SC=C(c3ccccc3)N1C2c1ccccc1Cl` (stereo not drawn), for which the Ratio IC50 in test [3] came to 0.77; in test [4] it was 1.3. Further, the figures for the IC50 in test [1] and in test [2] were 2.68 µM and 2.05 µM, respectively.

Regarding `COc1ccc(C2=CSC3=NC4=C(CNC/C4=C\c4ccccc4)C(c4ccccc4)N23)cc1` (stereo not drawn), the Ratio IC50 in test [3] amounted to 1.52; in test [4], 0.65. In addition, the results for the IC50 in test [1] and in test [2] were 10.4 µM and 15.9 µM, respectively.

Consider `COc1ccc(C2=CSC3=NC4=C(CNC/C4=C\c4ccc(Cl)cc4)C(c4ccc(Cl)cc4)N23)cc1` (stereo not drawn), for which the Ratio IC50 in test [3] was 0.66; in test [4] it was 1.52. Besides, the values for the IC50 in test [1] and in test [2] were 12.8 µM and 8.44 µM, respectively.

For the compound `Cc1ccc(/C=C2\CNCC3=C2N=C2SC=C(c4ccc(F)cc4)N2C3c2ccc(C)cc2)cc1` (stereo not drawn), the results for the Ratio IC50 in test [3] and in test [4] were 1.32 and 0.76, respectively. For the same compound, the IC50 in test [1] turned out to be 4.91 µM; in test [2], 6.47 µM.

Take `S=C1NC2/C(=C/c3ccc(Cl)cc3)CNCC2C(c2ccc(Cl)cc2)N1` (stereo not drawn): the IC50 in test [1] came to 6.26 µM; in test [2] it was 2.25 µM.

`COc1ccc(C2=CSC3=NC4=C(CNC/C4=C\c4ccccc4OC)C(c4ccccc4OC)N23)cc1` (stereo not drawn): the Ratio IC50 in test [3] amounted to 0.64; in test [4], 1.55. Moreover, the IC50 came out at 18.6 µM in test [1] and 12 µM in test [2].

As to `COc1ccc(C2=CSC3=NC4=C(CNC/C4=C\c4ccc(C)cc4)C(c4ccc(C)cc4)N23)cc1` (stereo not drawn), the values for the Ratio IC50 in test [3] and in test [4] were 0.99 and 1.01, respectively. The IC50 in test [1] came to 10.5 µM; in test [2], 10.4 µM.
